The record followed here is ChEMBL document CHEMBL2163224, “In silico discovery of a compound with nanomolar affinity to antithrombin causing partial activation and increased heparin affinity” (J Med Chem, 2012).

Experiment [1] can be described thus: Binding affinity to purified human antithrombin at 64 uM by isothermal titration calorimetry.
A short description of experiment [2]: Binding affinity to purified human antithrombin at 64 uM in presence of 37 uM d-myo-inositol 3,4,5,6-tetrakisphosphate by isothermal titration calorimetry. (In general: In ITC the heat of successive injections is recorded.)
The species entered for experiment [3] is Homo sapiens. As to the kind of experiment: Activation of purified human antithrombin-high affinity heparin interaction assessed as antithrombin-mediated inhibition of factor 10a by measuring as second order association rate constant for chromogenic substrate hydrolysis at 1 uM by microplate reader based assay.
The species entered for experiment [4] is Homo sapiens. As to the kind of experiment: Induction of conformational changes in purified human antithrombin assessed as induction of transition latent conformation up to 14.8 uM at 37 or 42 degC incubated for 2 days in absence of urea by native PAGE. The gist of the method: (§1)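 Antithrombin incubated with compound up to 14.8 μM at 37 or 42 °C for 2 days; latent form and polymers assessed by immunoelectrophoresis on 8% (w/v) nondenaturing PAGE with or without 7 M urea.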

The species named for experiment [5] is Homo sapiens. As to the kind of experiment: Activation of purified human antithrombin-mediated inhibition of thrombin assessed as second order association rate constant for chromogenic substrate hydrolysis by microplate reader based assay.
A short description of experiment [6]: Binding affinity to purified human antithrombin at 128 uM by isothermal titration calorimetry.
The species entered for experiment [7] is Homo sapiens. Briefly: Activation of antithrombin in healthy human plasma assessed as inhibition of S-2238 hydrolysis at 148 uM incubated for 5 mins in presence of mouse Py-4-1 cells. It is filed as cell-free. Set-up: scale not given: the % may be the effect or the level left.
Experiment [8] is filed under the species Homo sapiens. As to the kind of experiment: Activation of purified human antithrombin-high affinity heparin interaction assessed as antithrombin-mediated inhibition of thrombin by measuring as second order association rate constant for chromogenic substrate hydrolysis at 1 uM by microplate reader based assay.
Experiment [9] is filed under the species Homo sapiens. As to the kind of experiment: Activation of antithrombin L99F mutant in type 2 antithrombin deficiency patient plasma assessed as inhibition of S-2238 hydrolysis at 148 uM incubated for 5 mins in presence of mouse Py-4-1 cells (reference value: 33.22 +/- 2.93%). Type of experiment: cell-free. Set-up: scale not given: the % may be the effect or the level left.

Experiment [10] is filed under the species Homo sapiens. Briefly: Induction of conformational changes in purified human antithrombin assessed as induction of antithrombin polymer formation up to 14.8 uM at 37 or 42 degC incubated for 2 days in absence of urea by native PAGE. The gist of the method: as §1
The species entered for experiment [11] is Homo sapiens. Briefly: Activation of purified human antithrombin-low affinity heparin interaction assessed as antithrombin-mediated inhibition of thrombin by measuring as second order association rate constant for chromogenic substrate hydrolysis at 1 uM by microplate reader based assay.
Experiment [12] is filed under the species Homo sapiens. Briefly: Induction of conformational changes in purified human antithrombin assessed as induction of antithrombin polymer formation up to 14.8 uM at 37 or 42 degC incubated for 2 days in presence of urea by native PAGE. In short, it runs like this: as §1
For experiment [13], the species on record is Homo sapiens. Briefly: Activation of antithrombin in healthy human plasma assessed as inhibition of S-2238 hydrolysis at 148 uM incubated for 5 mins in presence of 1 uM unfractionated heparin. Type of experiment: cell-free. Set-up: scale not given: the % may be the effect or the level left.
Experiment [14] is filed under the species Homo sapiens. As to the kind of experiment: Induction of conformational changes in purified human antithrombin assessed as induction of transition latent conformation up to 14.8 uM at 37 or 42 degC incubated for 2 days in presence of urea by native PAGE. The gist of the method:
as §1

The species entered for experiment [15] is Homo sapiens. As to the kind of experiment: Activation of citrullinated human antithrombin-mediated inhibition of factor 10a assessed as chromogenic substrate hydrolysis at 14.8 uM in presence of rabbit skeletal muscle […]. Details: scale not given: the % may be the effect or the level left. The gist of the method: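 Plasma-purified antithrombin (1 mg/mL) incubated with rabbit skeletal muscle PAD IV (50:1 molar ratio antithrombin/PAD) ± 14.8 μM compound in 100 mM Tris-HCl, 5 mM CaCl2, pH 7.4, 37 °C, 15 min; stopped with 50 mM EDTA. Residual anti-FXa activity by chromogenic assay with heparin, bovine FXa, S-2765, A405. Two experiments in triplicate, % of antithrombin alone.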

The species named for experiment [16] is Homo sapiens. Briefly: Activation of antithrombin L99F mutant in type 2 antithrombin deficiency patient plasma assessed as inhibition of S-2238 hydrolysis at 148 uM incubated for 5 mins in presence of 1 uM unfractionated heparin (reference value: 33.22 +/- 2.93%). Details: scale not given: the % may be the effect or the level left. Type of experiment: cell-free.

Experiment [17] can be described thus: Activation of purified human antithrombin-unfractionated heparin interaction assessed as change in antithrombin intrinsic fluorescence by fluorescence spectrophotometry. In short, it runs like this: (§2)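 Antithrombin intrinsic fluorescence emission at 340 nm titrated with UFH (alone or after antithrombin preincubation with 37 μM compound) at room temperature, I = 0.15, 20 mM NaPO4, 100 mM NaCl, 0.1 mM EDTA, 0.1% PEG 8000, pH 7.4. Each point averaged from 100 readings at 1 s intervals; Kd obtained by data fitting.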

Experiment [18] is filed under the species Homo sapiens. As to the kind of experiment: Activation of purified human antithrombin-mediated inhibition of factor 10a assessed as second order association rate constant for chromogenic substrate hydrolysis by microplate reader based assay.
Experiment [19] deals with T1, Antithrombin (Homo sapiens) (UniProt Q15950).
T1 sequence (whole entry): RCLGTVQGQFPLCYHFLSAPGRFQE
Briefly: Activation of purified human antithrombin-unfractionated heparin assessed as change in antithrombin intrinsic fluorescence at 37 uM by fluorescence spectrophotometry relative to untreated heparin control. In short, it runs like this: as §2

Experiment [20] is filed under the species Homo sapiens. Briefly: Activation of purified human antithrombin-low affinity heparin interaction assessed as antithrombin-mediated inhibition of factor 10a by measuring as second order association rate constant for chromogenic substrate hydrolysis at 1 uM by microplate reader based assay.

pKd: −log10 of the molar value. Activity calls are given as the source filed them. The calls are words filed in the database; no cut-off is given here.

As a reminder, the pKd is the negative decadic logarithm of the Kd, by convention in mol/L. With `CO[C@H]1O[C@H](COS(=O)(=O)O)[C@@H](O[C@@H]2O[C@@H](C(=O)O)[C@@H](O[C@H]3O[C@H](COS(=O)(=O)O)[C@@H](O[C@@H]4O[C@H](C(=O)O)[C@@H](O[C@H]5O[C@H](COS(=O)(=O)O)[C@@H](O)[C@H](O)[C@H]5NS(=O)(=O)O)[C@H](O)[C@H]4O)[C@H](OS(=O)(=O)O)[C@H]3NS(=O)(=O)O)[C@H](O)[C@H]2OS(=O)(=O)O)[C@H](O)[C@H]1NS(=O)(=O)O` [FONDAPARINUX SODIUM], the negative-log Kd (pKd) was 6.56 in experiment [1] and 7.73 in experiment [2].
Consider `O=P(O)(O)O[C@@H]1[C@@H](OP(=O)(O)O)[C@H](OP(=O)(O)O)[C@@H](O)[C@@H](O)[C@H]1OP(=O)(O)O`, for which the K in [3] was found to be 2.28 µM⁻¹ s⁻¹; in [5], 0.023 µM⁻¹ s⁻¹; in experiment [8] it was 3.28 µM⁻¹ s⁻¹; in [11], 0.683 µM⁻¹ s⁻¹; in experiment [18], 0.012 µM⁻¹ s⁻¹; in [20], 0.087 µM⁻¹ s⁻¹. Also, the result in [4], in experiment [10], in [12] and in experiment [14] was inactive. The pKd in experiment [6] and in experiment [17] was 7.35 throughout. Moreover, the Activity amounted to 101% in experiment [7]; 37.2% in [9]; 97.3% in experiment [13]; 30% in [15]; 40% in experiment [16]. For the same compound, in [19], the fold change (FC) turned out to be 2.3.
